Measurements collected from several papers.
Compare with care: the assays were run in different laboratories.
Target: Testis-specific serine/threonine-protein kinase 3 (TSSK3, Homo sapiens, UniProt Q96PN8)
One construct used (Q96PN8 1-268): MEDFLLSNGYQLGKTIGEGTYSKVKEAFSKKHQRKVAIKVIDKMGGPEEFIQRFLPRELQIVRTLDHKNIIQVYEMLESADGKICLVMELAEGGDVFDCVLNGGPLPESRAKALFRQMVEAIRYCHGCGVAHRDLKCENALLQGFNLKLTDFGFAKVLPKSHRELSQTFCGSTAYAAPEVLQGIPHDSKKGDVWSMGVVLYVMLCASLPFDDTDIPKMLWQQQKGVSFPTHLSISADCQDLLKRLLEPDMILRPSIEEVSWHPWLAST

SMILES	read-out	technique	concentration	remaining binding [%]
O=C(c1ccc(Nc2ncc(Cl)c(-c3cc4ccccc4s3)n2)cc1)N1CCC(N2CCCC2)CC1	binding	competition with immobilised ligand	1 µM	85
CCCCN(CCCC)C(=O)CN1C[C@H](c2cc(OC)c3c(c2)OCO3)[C@@H](C(=O)O)[C@@H]1CC(C)(C)CCC	cell-free assay	competition with immobilised ligand	1 µM	100
O=C(Nc1c[nH]nc1C(=O)NC1CCNCC1)c1cc(F)cc(F)c1	binding	competition with immobilised ligand	1 µM	100
N[C@@H]1CCN(c2nccc(-c3cnn4ncccc34)n2)C1	binding		1 µM	100
O=C(NCCCN1CCOCC1)c1ccc(Nc2ncc(Cl)c(-c3ccc(Cl)s3)n2)cc1	binding	competition with immobilised ligand	1 µM	100
CN(C)c1nccc(-c2cnn3ncccc23)n1	binding		1 µM	100
CNC(=O)Nc1ccc2c(c1)[C@@]1(CC2)OC(=O)N(CC(=O)N(Cc2ccc(F)cc2)[C@@H](C)C(F)(F)F)C1=O	cell-free assay	competition with immobilised ligand	1 µM	100
c1cnn2ncc(-c3ccnc(N4CCC45COC5)n3)c2c1	binding		1 µM	98
COc1cnc(Nc2cccc(S(N)(=O)=O)c2)nc1N1CCN(c2ccccc2)CC1	binding	competition with immobilised ligand	1 µM	97
C=CC(=O)N1CCC(C(=O)NCC(=O)N2CCN(c3nc(-c4cnc(N)nc4C(F)F)nc(N4CCOCC4)n3)CC2)CC1	binding	competition with immobilised ligand	1 µM	100
O=C(Nc1cnc(Oc2ccc(F)cc2)nc1)N1CCc2ncccc2[C@@H]1c1ccc(F)cc1	cell-free assay	competition with immobilised ligand	1 µM	86
COc1cnc(Nc2cccc(S(N)(=O)=O)c2)nc1N1CCN(c2ccccc2)C(=O)C1	binding	competition with immobilised ligand	1 µM	90
C[C@@]1(Cc2ccc(C#N)cc2)C(=O)N(c2cc(Cl)cc(Cl)c2)c2ncc(C(=O)NC3(c4nc(C5CCC5)no4)CC3)n21	cell-free assay	competition with immobilised ligand	1 µM	100
CN(CCCC(F)(F)F)c1nccc(-c2cnn3ncccc23)n1	binding		1 µM	85
CCS(=O)(=O)c1cc2cc(C[C@](O)(CC(C)(C)c3ccc(F)cc3C(N)=O)C(F)(F)F)[nH]c2cn1	cell-free assay	competition with immobilised ligand	1 µM	100
COc1ncc2cc3ccccc3nc2c1C#N	cell-free assay	competition with immobilised ligand	5 µM	90
C[C@@H]1CCN(c2nccc(-c3cnn4ncccc34)n2)C1	binding		1 µM	78
CC1=C(C#N)[C@@H](c2ccc3[nH]nc(C)c3c2)C(C#N)=C(c2ccc(Cl)cc2)N1	cell-free assay	competition with immobilised ligand	1 µM	100
CN(C)c1ncc(F)c(-c2cnn3ncccc23)n1	binding		1 µM	99
O=C(c1ccc(Nc2ncc(Cl)c(-c3ccc(Cl)s3)n2)cc1)N1CCC(N2CCCC2)CC1	binding	competition with immobilised ligand	1 µM	100
Nc1ncc2c(n1)-c1c([nH]c3ccc(C#CC4CC4)cc13)CCCC2	binding	competition with immobilised ligand	1 µM	70
